Laboratory results reported in ChEMBL document CHEMBL3102806, “1,2,4-Triazole/oxime hybrids as new strategy for nitric oxide donors: Synthesis, anti-inflammatory, ulceroginicity and antiproliferative activities” (Eur J Med Chem, 2014).

Key:
[1] = Growth inhibition of human SF539 cells assessed as cell growth at 10^-5 M after 48 hrs by sulforhodamine B assay relative to control; type: functional; details: SF-539, 48 h, read-out: Activity
Summary of the method: (§1)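 NCI primary screen, one-dose format across about 60 human tumour cell lines. Single addition at 10^-5 M with 48 h incubation; SRB protein-binding dye end point read spectrophotometrically. Reported as percent growth of treated cells versus untreated controls.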

SK-MEL-2 = experiment: Growth inhibition of human SK-MEL-2 cells assessed as cell growth at 10^-5 M after 48 hrs by sulforhodamine B assay relative to control; type: functional; details: SK-MEL-2, 48 h, read-out: Activity
Summary of the method: (§2)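 NCI primary screen across about 60 human tumour cell lines. Single dose of 10^-5 M, cultures incubated 48 h, end point by sulforhodamine B protein staining read spectrophotometrically. Results are given as percent growth of treated cells relative to untreated control cells.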

PC-3 = experiment: Growth inhibition of human PC3 cells assessed as cell growth at 10^-5 M after 48 hrs by sulforhodamine B assay relative to control; type: functional; details: PC-3, 48 h, read-out: Activity; summary of the method: as §1
Rattus norvegicus [2] = experiment: Antiinflammatory activity in albino rat assessed as inhibition of carrageenan-induced paw edema at 0.28 mmol/kg, po administered 30 mins prior to carrageenan-challenge measured after 2 hrs relative to control; type: functional
Summary of the method: (§3)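 Male albino rats in groups of four were fasted 24 h with water allowed. Dosing was oral at 0.28 mmol/kg, suspended in 0.5% w/v CMC; controls got CMC alone. After 30 min, 0.1 ml of 1% carrageenan in saline went subplantar into the right hind paw and saline into the left. Paw thickness was read by caliper before and at 1–5 h. % inhibition = [(VR−VL)control−(VR−VL)treated]/(VR−VL)control ×100. Mean ± SEM, n = 4, one-way ANOVA vs control.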

[3] = Induction of nitric oxide release in phosphate buffer at 10^-4 M at pH 7.4 after 1 hr by Griess colorimetric method in presence of N-acetylcysteine; type: physicochemical; details: pH 7.4, 1 h, 100 µM
Summary of the method: (§4)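 Final drug concentration 10^-4 M, added from DMF into 1:1 50 mM phosphate buffer (pH 7.4)/MeOH containing 5 × 10^-4 M N-acetylcysteine, at 37 °C. Nitrite read with Griess reagent after 10 min at room temperature, absorbance at 546 nm. Calibration with sodium nitrite standards (10–80 nmol/ml). Reported as mol NO per mol, n = 4 reaction mixtures.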

HT-29 = experiment: Growth inhibition of human HT-29 cells assessed as cell growth at 10^-5 M after 48 hrs by sulforhodamine B assay relative to control; type: functional; details: HT-29, 48 h, read-out: Activity
Summary of the method: (§5)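 NCI ~60 human tumour cell line screen. Single concentration of 10^-5 M added to cultures for 48 h. End point by sulforhodamine B protein staining read spectrophotometrically. Percent growth relative to untreated control cells.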

NCI-H322M = experiment: Growth inhibition of human NCI-H322M cells assessed as cell growth at 10^-5 M after 48 hrs by sulforhodamine B assay relative to control; type: functional; details: read-out: Activity; summary of the method: as §1
NCI-H522 = experiment: Growth inhibition of human NCI-H522 cells assessed as cell growth at 10^-5 M after 48 hrs by sulforhodamine B assay relative to control; type: functional; details: NCI-H522, 48 h, read-out: Activity; summary of the method: as §1
MDA-MB-468 = experiment: Growth inhibition of human MDA-MB-468 cells assessed as cell growth at 10^-5 M after 48 hrs by sulforhodamine B assay relative to control; type: functional; details: MDA-MB-468, 48 h, read-out: Activity; summary of the method: as §1
NCI-H23 = experiment: Growth inhibition of human NCI-H23 cells assessed as cell growth at 10^-5 M after 48 hrs by sulforhodamine B assay relative to control; type: functional; details: NCI-H23, 48 h, read-out: Activity; summary of the method: as §1
HCT-116 = experiment: Growth inhibition of human HCT116 cells assessed as cell growth at 10^-5 M after 48 hrs by sulforhodamine B assay relative to control; type: functional; details: HCT-116, 48 h, read-out: Activity; summary of the method: as §5
M14 = experiment: Growth inhibition of human M14 cells assessed as cell growth at 10^-5 M after 48 hrs by sulforhodamine B assay relative to control; type: functional; details: M14, 48 h, read-out: Activity; summary of the method: as §1
Rattus norvegicus [4] = experiment: Antiinflammatory activity in albino rat assessed as inhibition of carrageenan-induced paw edema at 0.28 mmol/kg, po administered 30 mins prior to carrageenan-challenge measured after 1 hr relative to control; type: functional; summary of the method: as §3
SNB-19 = experiment: Growth inhibition of human SNB19 cells assessed as cell growth at 10^-5 M after 48 hrs by sulforhodamine B assay relative to control; type: functional; details: SNB-19, 48 h, read-out: Activity; summary of the method: as §2
Rattus norvegicus [5] = experiment: Ulcerogenic activity in albino rat carrageenan-induced paw edema model assessed as ulcer index at 0.28 mmol/kg, po (reference value: 0.60 +/- 0.05); type: toxicity, organism-based; details: in vivo
Summary of the method: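 Rats given the compound orally at 0.28 mmol/kg, suspended in 0.5% aqueous CMC; vehicle-only control, n = 4 per group. Gastric ulcers graded by area: I (<1 mm²), II (1–3 mm²), III (>3 mm²). Ulcer index = 1×(level I count) + 2×(level II) + 3×(level III). Mean ± SEM, one-way ANOVA versus control.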

[6] = Induction of nitric oxide release in HCl buffer at 10^-4 M at pH 1 after 1 hr by Griess colorimetric method in presence of N-acetylcysteine; type: physicochemical; details: pH 1, 1 h, 100 µM
Summary of the method: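 Same Griess nitrite procedure at 10^-4 M final drug with N-acetylcysteine at 37 °C, but with 0.1 N HCl (pH 1) in place of the pH 7.4 phosphate buffer. Absorbance at 546 nm against a sodium nitrite calibration curve.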

RPMI-8226 = experiment: Growth inhibition of human RPMI8226 cells assessed as cell growth at 10^-5 M after 48 hrs by sulforhodamine B assay relative to control; type: functional; details: RPMI-8226, 48 h, read-out: Activity; summary of the method: as §1
[7] = Growth inhibition of human HCC2998 cells assessed as cell growth at 10^-5 M after 48 hrs by sulforhodamine B assay relative to control; type: functional; details: HCC 2998, 48 h, read-out: Activity; summary of the method: as §5
[8] = Growth inhibition of human Hs 578T cells assessed as cell growth at 10^-5 M after 48 hrs by sulforhodamine B assay relative to control; type: functional; details: read-out: Activity; summary of the method: as §5
786-0 = experiment: Growth inhibition of human 786-0 cells assessed as cell growth at 10^-5 M after 48 hrs by sulforhodamine B assay relative to control; type: functional; details: 786-0, 48 h, read-out: Activity; summary of the method: as §5
[9] = Induction of nitric oxide release in phosphate buffer at 10^-4 M at pH 7.4 after 3 hrs by Griess colorimetric method in presence of N-acetylcysteine; type: physicochemical; details: pH 7.4, 3 h, 100 µM; summary of the method: as §4
HL-60(TB) = experiment: Growth inhibition of human HL-60(TB) cells assessed as cell growth at 10^-5 M after 48 hrs by sulforhodamine B assay relative to control; type: functional; details: HL-60, 48 h, read-out: Activity
Summary of the method: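 NCI primary screen across about 60 human tumour cell lines. Single dose of 10^-5 M, 48 h incubation, sulforhodamine B protein-dye end point read spectrophotometrically. Reported as percent growth of treated cells versus untreated control cells.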

KM12 = experiment: Growth inhibition of human KM12 cells assessed as cell growth at 10^-5 M after 48 hrs by sulforhodamine B assay relative to control; type: functional; details: KM12, 48 h, read-out: Activity; summary of the method: as §1

SMILES | growth at 10 µM [1] [%] | growth at 10 µM (SK-MEL-2) [%] | growth at 10 µM (PC-3) [%] | inhibition in vivo at 280 µmol/kg (Rattus norvegicus [2]) [%] | Activity [3] [mol/mol] | growth at 10 µM (HT-29) [%] | growth at 10 µM (NCI-H322M) [%] | growth at 10 µM (NCI-H522) [%] | growth at 10 µM (MDA-MB-468) [%] | growth at 10 µM (NCI-H23) [%] | growth at 10 µM (HCT-116) [%] | growth at 10 µM (M14) [%] | inhibition in vivo at 280 µmol/kg (Rattus norvegicus [4]) [%] | growth at 10 µM (SNB-19) [%] | UI (Rattus norvegicus [5]) | Activity [6] | growth at 10 µM (RPMI-8226) [%] | growth at 10 µM [7] [%] | growth at 10 µM [8] [%] | growth at 10 µM (786-0) [%] | other results
C/C(=N\O)c1ccc(NC(=O)CSc2nnc(-c3ccccc3)n2-c2ccccc2)cc1 | 97.2 | 97.7 | 104 | 52 | 0.11 | 73.3 | 66.7 | 53.3 | 90.4 | 76.6 | 97.5 | 100 | 50 | 45.8 | 0.95 | Not Active | 91.2 | 28.6 | 79.6 | 92.7 | Activity [9]: 0.2 mol/mol; growth at 10 µM (HL-60(TB)): 90.4%; growth at 10 µM (KM12): 83.1%
COc1ccc(-c2nnc(SCC(=O)Nc3ccc(/C(C)=N/O)cc3)n2-c2ccccc2)cc1OC | 43 | 57.6 | 110 | 63 | 0.15 | 91.2 | 75.7 | 35.3 | 78.5 | 68.8 | 69.2 | 89.9 | 57 | 75.8 | 1.11 | Not Active | 91.6 | 94 | 42.8 | 64.5 | Activity [9]: 0.23 mol/mol; growth at 10 µM (HL-60(TB)): 77.3%; growth at 10 µM (KM12): 106%
